Laboratory results published in ChEMBL document CHEMBL1128185, “New orally active serine protease inhibitors: structural requirements for their good oral activity” (J Med Chem, 1995).

What was measured:
[1] = The half-life period in vitro in plasma; type: ADME, cell-free
In short: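 Rat plasma (1.0 mL) spiked with 5 µL of drug dissolved at 2 mg/mL in 80% aqueous acetonitrile, incubated at 37 °C for 60 min. Parent drug and products followed by ion-paired HPLC with internal standard; metabolites identified by retention times of synthesized authentic samples. Stability expressed as half-life (min), mean of two separate experiments.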

[2] = The half-life period in vitro in rat small Intestine Homogenate; type: ADME
In short: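 Small intestine from rats fasted 20 h, saline-washed, homogenized in 8 vol 1/10 M sodium phosphate pH 7.4, spun at 600g for 15 min; supernatant (1.0 mL) given 10 µL drug (5 mg/mL in 80% aqueous acetonitrile), 37 °C, 60 min. Aliquots quenched at intervals with acetonitrile containing internal standard and analyzed by HPLC. Half-life (min), mean of two experiments.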

Row | Structure (SMILES) | half-life [1] | half-life [2]
1 | C/C(=C\c1ccc(C(=O)Oc2ccc(C(=N)N)cc2)cc1)C(=O)N(CC(=O)O)Cc1ccccc1 | > 60 min | 50 min
2 | C/C(=C\c1ccc(C(=O)Oc2ccc(C(=N)N)cc2)cc1)C(=O)N(CCO)Cc1ccccc1 | < 5 min | 41 min
3 | C=CCN(CCCC(=O)OCC)C(=O)/C(C)=C/c1ccc(C(=O)Oc2ccc(C(=N)N)cc2)cc1 | < 1 min | 
4 | C=CCN(CCC(=O)O)C(=O)/C(C)=C/c1ccc(C(=O)Oc2ccc(C(=N)N)cc2)cc1 | 47 min | > 60 min
5 | CCOC(=O)CCCN(C(=O)/C(C)=C/c1ccc(C(=O)Oc2ccc(C(=N)N)cc2)cc1)C(C(=O)O)C(=O)OCC (stereo not given) | 14 min | 
6 | C=CCN(CCCC(=O)O)C(=O)/C(C)=C/c1ccc(C(=O)Oc2ccc(C(=N)N)cc2)cc1 | > 60 min | 55 min
7 | CCN(CC(=O)O)C(=O)/C(C)=C/c1ccc(C(=O)Oc2ccc(C(=N)N)cc2)cc1 | 60 min | > 60 min
8 | CCOC(=O)CCCN(C(=O)/C(C)=C/c1ccc(C(=O)Oc2ccc(C(=N)N)cc2)cc1)C(C(=O)OCC)C(=O)OCC | < 1 min | 
9 | CCOC(=O)CN(Cc1ccccc1)C(=O)/C(C)=C/c1ccc(C(=O)Oc2ccc(C(=N)N)cc2)cc1 | < 1 min | 44 min
10 | CCOC(=O)C(C(=O)OCC)N(CCCC(=O)O)C(=O)/C(C)=C/c1ccc(C(=O)Oc2ccc(C(=N)N)cc2)cc1 | 29 min | 

Now from value to compound:

Row | half-life [1] | half-life [2] | Structure (SMILES)
11 | < 5 min | > 60 min | CCOC(=O)CN(C(=O)/C(C)=C/c1ccc(C(=O)Oc2ccc(C(=N)N)cc2)cc1)C1CCCC1
12 | < 5 min | > 60 min | CCOC(=O)CN(C(=O)/C(C)=C/c1ccc(C(=O)Oc2ccc(C(=N)N)cc2)cc1)C1CCCCC1
13 | > 60 min | 49 min | C/C(=C\c1ccc(C(=O)Oc2ccc(C(=N)N)cc2)cc1)C(=O)N(CC(=O)O)C1CCCCC1
14 | < 1 min |  | C=CCN(CCC(=O)OCC)C(=O)/C(C)=C/c1ccc(C(=O)Oc2ccc(C(=N)N)cc2)cc1
15 | 23 min | 42 min | C/C(=C\c1ccc(C(=O)Oc2ccc(C(=N)N)cc2)cc1)C(=O)N(CC(=O)O)C1CCCC1
